Format in all cases: cell-based
Data set [1] has as its system MCF-7 cells. The data set can be described thus: MTT assay, anti-proliferative activity on MCF-7 cells. As to conditions: Homo sapiens, MCF7, 48 h, read-out: IC50, growth/viability of MCF-7 cells.
Data set [2] in a line: MTT assay, cytotoxicity on normal breast cells MCF-10A. Particulars: human, MCF-10A cells (normal breast cells).
Data set [3] concerns MCF-7 cells. Briefly: Cell cycle analysis by flow cytometry. Particulars: MCF-7, 3b at IC50 (1.85 μM), 48 h. The procedure, abridged: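 MCF-7 cells were seeded, held 12 h at 37 °C, then treated for 48 h. Cells were collected and fixed in 75% ethanol at 20 °C for 18 h. They were rinsed in PBS, centrifuged, and exposed to RNase plus propidium iodide. DNA content was read by FACS Calibur flow cytometry to give cell-cycle phase distribution.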

In data set [4] the test system is MCF-7 cells. The data set can be described thus: Annexin V-FITC/PI assay of apoptosis and necrosis. Particulars: MCF-7, 3b at IC50 (1.85 μM), 48 h. The essentials: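 MCF-7 cells were treated for 48 h, then harvested and washed twice in PBS by centrifugation (180 g, 10 min, 4 °C). Cells were resuspended in binding buffer with Annexin V-FITC for 10 min at ambient temperature, then diluted with more binding buffer. PI was added immediately before FACS Calibur flow cytometry to separate apoptotic from necrotic cells.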

Data set [5] concerns the target human DNA topoisomerase II-β (TOPII-β) (Homo sapiens, UniProt Q02880). Briefly: Topoisomerase II activity in MCF-7 cells. As to conditions: ELISA kit. The procedure, abridged:
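Sandwich ELISA for human TOPII-β, run per the kit protocol. Standards and samples were incubated 2 h at 37 °C, then biotin-antibody 1 h at 37 °C, three washes, HRP-avidin 1 h at 37 °C and five washes. TMB substrate was added for 15–30 min at 37 °C in the dark, then stop solution. OD450 was read within 5 min, in triplicate.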

Sequence of human DNA topoisomerase II-β (TOPII-β) (Q02880 whole entry): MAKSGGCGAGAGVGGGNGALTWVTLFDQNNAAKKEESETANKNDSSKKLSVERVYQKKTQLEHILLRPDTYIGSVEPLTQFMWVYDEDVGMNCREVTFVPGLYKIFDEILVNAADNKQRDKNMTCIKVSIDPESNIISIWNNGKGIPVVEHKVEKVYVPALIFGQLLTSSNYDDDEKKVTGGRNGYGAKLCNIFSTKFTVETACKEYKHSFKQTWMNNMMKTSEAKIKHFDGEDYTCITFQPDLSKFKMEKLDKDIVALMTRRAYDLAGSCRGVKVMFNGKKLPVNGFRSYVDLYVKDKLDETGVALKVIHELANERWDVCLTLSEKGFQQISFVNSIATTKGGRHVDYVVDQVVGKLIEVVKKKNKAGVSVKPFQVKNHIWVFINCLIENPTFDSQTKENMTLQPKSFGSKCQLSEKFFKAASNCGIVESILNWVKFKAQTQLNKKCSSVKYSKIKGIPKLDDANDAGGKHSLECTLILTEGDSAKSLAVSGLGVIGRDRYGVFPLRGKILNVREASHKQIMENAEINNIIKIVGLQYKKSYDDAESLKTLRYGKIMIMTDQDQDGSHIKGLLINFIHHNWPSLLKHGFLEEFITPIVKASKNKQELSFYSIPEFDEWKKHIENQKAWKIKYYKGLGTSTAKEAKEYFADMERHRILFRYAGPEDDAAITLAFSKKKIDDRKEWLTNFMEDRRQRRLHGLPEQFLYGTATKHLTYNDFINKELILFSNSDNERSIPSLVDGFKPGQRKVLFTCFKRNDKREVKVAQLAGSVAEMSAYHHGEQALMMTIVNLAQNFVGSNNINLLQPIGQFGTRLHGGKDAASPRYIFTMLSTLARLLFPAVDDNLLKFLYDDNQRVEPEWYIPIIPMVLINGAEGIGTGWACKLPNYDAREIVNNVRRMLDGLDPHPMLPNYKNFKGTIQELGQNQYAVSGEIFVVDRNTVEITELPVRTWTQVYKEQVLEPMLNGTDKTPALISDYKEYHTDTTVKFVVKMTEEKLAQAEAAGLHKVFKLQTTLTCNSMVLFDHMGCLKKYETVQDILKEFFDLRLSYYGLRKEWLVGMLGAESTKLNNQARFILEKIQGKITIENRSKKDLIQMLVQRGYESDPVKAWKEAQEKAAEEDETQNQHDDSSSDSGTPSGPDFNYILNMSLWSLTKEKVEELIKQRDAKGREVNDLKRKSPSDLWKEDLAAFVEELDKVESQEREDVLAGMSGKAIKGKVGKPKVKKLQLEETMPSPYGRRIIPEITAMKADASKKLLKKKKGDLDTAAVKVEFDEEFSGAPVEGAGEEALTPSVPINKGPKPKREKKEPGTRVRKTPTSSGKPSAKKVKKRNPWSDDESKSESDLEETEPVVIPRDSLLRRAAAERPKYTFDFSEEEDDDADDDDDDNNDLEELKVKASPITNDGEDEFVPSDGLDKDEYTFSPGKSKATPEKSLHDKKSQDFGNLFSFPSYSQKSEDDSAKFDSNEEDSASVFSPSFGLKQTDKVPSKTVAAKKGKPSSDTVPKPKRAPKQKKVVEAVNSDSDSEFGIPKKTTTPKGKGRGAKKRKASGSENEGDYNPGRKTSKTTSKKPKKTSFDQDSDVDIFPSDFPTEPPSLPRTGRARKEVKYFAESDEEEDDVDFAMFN

Turning to `COc1ccc(Br)c2cc(-c3cnc4ccccc4n3)c(=O)oc12` [compound 5, 2-(5-bromo-8-methoxy-coumarin-3-yl)-quinoxaline], the IC50 in data set [1] was found to be 55 µM.

As to `Oc1c(N=Nc2ccccc2)cc(Br)cc1C1=CNc2ccccc2N1` [compound 7, 2-(5-bromo-3-phenylazo-2-hydroxyphenyl)-1,4-dihydro quinoxaline], the IC50 in data set [1] stood at 8.6 µM.

As for `COc1cccc2cc(C3=Nc4ccccc4NC3)c(=O)oc12` [compound 3b, 2-(8-Methoxy-coumarin-3yl)-3,4-dihydroquinoxaline], the IC50 in data set [1] is 1.85 ± 0.11 µM. Besides, in data set [2], the IC50 at 48 h is 33.7 ± 2.04 µM. In addition, the “percentage of cells in the pre-G1 phase” value in data set [3] (untreated control 2.02%) was 42.39%. The “percentage of cells in the G2/M phase (%DIP G2/M)” value in data set [3] (untreated control 11.65%) was found to be 6.52%. Also, the “proportion of cells in the S phase (%DIP S)” value in data set [3] (untreated control 32.89%) is recorded as 47.12%. Also, the “percentage of cells in the G0/G1 phase (%DIP G1)” value in data set [3] (untreated control 55.46%) turned out to be 46.36%. In data set [4], the “increase in early apoptosis vs untreated control” value was 51.7 fold and the “increase in programmed cell death vs untreated cells” value is listed as 21 fold. Also, the “proportion of cells in late-stage apoptosis” value in data set [4] (control 0.29%) is 12.42%. Further, in data set [4] (control 0.51%), the “proportion of cells in early apoptosis” value is 26.39%. Moreover, the “proportion of cells suffering necrosis” value in data set [4] (untreated 1.2%) turned out to be 3.58%. Also, in data set [4] (untreated cells 2.02%), the “total programmed cell death” value is given as 42.39%. The “reduction of topo II enzyme in comparison to untreated control cells” value in data set [5] is 6.5 fold.

With `COc1cccc2cc(-c3cnc4ccccc4n3)c(=O)oc12` [compound 4b, 2-(8-Methoxycoumarin-3-yl)-quinoxaline], the IC50 in data set [1] was 4.08 µM.
